In ChEMBL document CHEMBL1629439, “High-throughput identification of antibacterials against methicillin-resistant Staphylococcus aureus (MRSA) and the transglycosylase” (Bioorg Med Chem, 2010):
Values after ≈ are worked out from the molar mass of the structure shown.

Tests used:
[1] = Inhibition of transglycosylase assessed as inhibition of NBD- labelled lipid II polymerization at 100 uM
Outline: (§1)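 100 µM NBD-labelled lipid II incubated 30 min with full-length PBP (EC, SA or Mtb) and 10 ng/µl N-acetylmuramidase in 50 mM Tris-HCl pH 8.0, 10 mM MgCl2, 0.1% Triton X-100, 10% DMSO, 15% MeOH. Supernatant run on anion-exchange HPLC with 20 mM–0.5 M ammonium acetate gradient. Inhibition calculated from substrate peak-area percentage. IC50 determined. S. aureus strains share one SA enzyme.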

Staphylococcus aureus [2] = test: Antimicrobial activity against Staphylococcus aureus ATCC 29213 after 18 to 24 hrs by alamar blue assay
[3] = system: Mycolicibacterium smegmatis; test: Antimicrobial activity against Mycobacterium smegmatis BCRC 11565 after 18 to 24 hrs by alamar blue assay; assay type: functional
Outline: (§2)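 Broth microdilution per NCCLS in Mueller-Hinton broth, 8-point twofold dilutions, 384-well format. Exponential-phase cells at 5 × 10^5 cells/ml incubated with compound 18–24 h at 37 °C, then 20% Alamar blue added and fluorescence read. MIC90 taken as the lowest concentration preventing at least 90% bacterial growth.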

Pseudomonas aeruginosa = test: Antimicrobial activity against Pseudomonas aeruginosa ATCC 25619 after 18 to 24 hrs by alamar blue assay; assay type: functional; outline: as §2
[4] = Displacement of fluorescein-labeled moenomycin from transglycosylase at 100 uM after 30 mins by fluorescence anisotropy binding assay
Staphylococcus aureus [5] = test: Antimicrobial activity against methicillin-resistant Staphylococcus aureus isolate NTUH4722 after 18 to 24 hrs by alamar blue assay; assay type: functional
Outline: (§3)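 Broth microdilution per NCCLS standard, Mueller-Hinton broth, 8-point twofold dilutions; exponentially growing cells at 5 10^5 cells/ml with compound, 18–24 h at 37 C; 20% Alamar blue added, fluorescence read; MIC90 taken as lowest concentration preventing at least 90% growth.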

Staphylococcus aureus [6] = test: Antimicrobial activity against oxacillin- and methicillin-resistant Staphylococcus aureus isolate Sa-OXA-R2 after 18 to 24 hrs by alamar blue assay; assay type: functional; outline: as §3
Escherichia coli = test: Antimicrobial activity against Escherichia coli ATCC […] after 18 to 24 hrs by alamar blue assay; assay type: functional; outline: as §2
Serratia marcescens = test: Antimicrobial activity against Serratia marcescens ATCC 14756 after 18 to 24 hrs by alamar blue assay; assay type: functional; outline: as §2
Acinetobacter baumannii = test: Antimicrobial activity against Acinetobacter baumannii ATCC 49139 after 18 to 24 hrs by alamar blue assay; assay type: functional; outline: as §2
Staphylococcus aureus [7] = test: Antimicrobial activity against methicillin-resistant Staphylococcus aureus ATCC 33592 after 18 to 24 hrs by alamar blue assay; assay type: functional; outline: as §3
Bacillus subtilis = test: Antimicrobial activity against Bacillus subtilis ATCC 23857 after 18 to 24 hrs by alamar blue assay; assay type: functional; outline: as §2
[8] = system: Stenotrophomonas maltophilia; test: Antimicrobial activity against Stenotrophomonas maltophilia ATCC 13637 after 18 to 24 hrs by alamar blue assay; assay type: functional; outline: as §2
[9] = Inhibition of transglycosylase assessed as inhibition of NBD- labelled lipid II polymerization; outline: as §1
Staphylococcus aureus [10] = test: Antimicrobial activity against wild-type Staphylococcus aureus ATCC 29213 after 18 to 24 hrs by alamar blue assay
[11] = Mycolicibacterium smegmatis, BCRC 11565, read-out: MIC
[12] = Pseudomonas aeruginosa, ATCC 25619, read-out: MIC
[13] = Escherichia coli, read-out: MIC
[14] = Serratia marcescens, ATCC 14756, read-out: MIC
[15] = Acinetobacter baumannii, ATCC 49139, read-out: MIC
[16] = Staphylococcus aureus, ATCC 33592, read-out: MIC
[17] = Stenotrophomonas maltophilia, ATCC 13637, read-out: MIC

Row | Compound | inhibition [1] [%] | MIC (Staphylococcus aureus [2]) [µg/mL] | MIC [3, 11] [µg/mL] | MIC (Pseudomonas aeruginosa; [12]) [µg/mL] | inhibition [4] [%] | MIC (Staphylococcus aureus [5]) [µg/mL] | MIC (Staphylococcus aureus [6]) [µg/mL] | MIC (Escherichia coli; [13]) [µg/mL] | MIC (Serratia marcescens; [14]) [µg/mL] | MIC (Acinetobacter baumannii; [15]) [µg/mL] | MIC (Staphylococcus aureus [7]; [16]) [µg/mL] | MIC (Bacillus subtilis) [µg/mL] | MIC [8, 17] [µg/mL] | IC90 [9] [µM] | also measured
1 | O=C(Nc1ccc(Cl)c(Cl)c1)c1ccc([N+](=O)[O-])o1 | 0 | 2 (≈ 6.64 µM) | 0.5 (≈ 1.66 µM) | 128 (≈ 425 µM) | 96 | 4 (≈ 13.3 µM) | > 4 | 256 (≈ 850 µM) | 32 (≈ 106 µM) | 12 (≈ 39.9 µM) | 2 (≈ 6.64 µM) | 0.06 (≈ 0.199 µM) | 32 (≈ 106 µM) |  | 
2 | O=C(Nc1cc(Cl)ccc1Oc1ccccc1)c1cc(Br)cc(Br)c1O | 100 | 0.5 (≈ 1 µM) | 0.5 (≈ 1 µM) | 16 (≈ 32.2 µM) | 97 | 0.5 (≈ 1 µM) | 0.5 (≈ 1 µM) | 8 (≈ 16.1 µM) | 16 (≈ 32.2 µM) | 16 (≈ 32.2 µM) | 0.25 (≈ 0.502 µM) | < 0.03 | 16 (≈ 32.2 µM) | 50 | 
3 | O=C(c1ccc(Cl)cc1)c1cc(NC(=O)c2cc(Cl)cc(Br)c2O)c(Cl)cc1Cl | 90 | 0.25 (≈ 0.468 µM) | 0.5 (≈ 0.936 µM) | 16 (≈ 30 µM) | 92 | 0.25 (≈ 0.468 µM) | 0.25 (≈ 0.468 µM) | 8 (≈ 15 µM) | 16 (≈ 30 µM) | 16 (≈ 30 µM) | 0.25 (≈ 0.468 µM) | < 0.03 | 16 (≈ 30 µM) | 100 | 
4 | Cc1c(CCC(=O)O)c(=O)oc2c(C)c3occ(-c4ccc(Cl)cc4)c3cc12 | 0 | 2.5 (≈ 6.3 µM) | 1 (≈ 2.52 µM) | > 256 | 97 | 2.5 (≈ 6.3 µM) | 2.5 (≈ 6.3 µM) | > 256 | > 256 | > 256 | 1.25 (≈ 3.15 µM) | > 64 | > 256 |  | 
5 | O=C(Nc1cccc2cccnc12)c1ccc([N+](=O)[O-])o1 | 0 | 2 (≈ 7.06 µM) | 0.5 (≈ 1.77 µM) | 128 (≈ 452 µM) | 90 | 2 (≈ 7.06 µM) | 2 (≈ 7.06 µM) | 256 (≈ 904 µM) | 32 (≈ 113 µM) | 12 (≈ 42.4 µM) | 2 (≈ 7.06 µM) | 0.06 (≈ 0.212 µM) | 32 (≈ 113 µM) |  | 
6 | O=C(Nc1ccc(Cl)c(C(=O)c2ccc(Cl)cc2)c1)c1cc(Cl)ccc1O |  | 4 (≈ 9.51 µM) | 0.5 (≈ 1.19 µM) | 16 (≈ 38 µM) |  |  |  | 8 (≈ 19 µM) | 16 (≈ 38 µM) | 16 (≈ 38 µM) | 4 (≈ 9.51 µM) | < 0.03 | 16 (≈ 38 µM) | 100 | MIC (Staphylococcus aureus [10]): >4 µg/mL; MIC [3]: 0.5 µg/mL (≈ 1.19 µM); MIC (Pseudomonas aeruginosa): 16 µg/mL (≈ 38 µM); MIC (Escherichia coli): 8 µg/mL (≈ 19 µM); MIC (Serratia marcescens): 16 µg/mL (≈ 38 µM); MIC (Acinetobacter baumannii): 16 µg/mL (≈ 38 µM); MIC (Staphylococcus aureus [7]): 4 µg/mL (≈ 9.51 µM); MIC [8]: 16 µg/mL (≈ 38 µM)
7 | O=C(Nc1ccc(Cl)c(Cl)c1)c1cc(Cl)ccc1NS(=O)(=O)c1ccc(Cl)cc1 | 0 | 0.25 (≈ 0.51 µM) | > 64 | > 256 | 98 | 0.25 (≈ 0.51 µM) | 0.25 (≈ 0.51 µM) | > 256 | > 256 | > 256 | 0.25 (≈ 0.51 µM) | < 0.03 | > 256 |  | 
8 | CCN(CC)c1cc(C)c2cc(NC(=O)c3ccc([N+](=O)[O-])o3)ccc2n1 | 0 | 2 (≈ 5.43 µM) | 0.5 (≈ 1.36 µM) | 128 (≈ 347 µM) | 90 | > 4 | > 4 | 256 (≈ 695 µM) | 32 (≈ 86.9 µM) | 12 (≈ 32.6 µM) | > 4 | 0.06 (≈ 0.163 µM) | 32 (≈ 86.9 µM) |  | 
9 | O=C(Nc1ccc(Cl)c(Cl)c1)c1cc(Cl)cc(Cl)c1O [3,3',4',5-TETRACHLOROSALICYLANILIDE] | 0 | 0.25 (≈ 0.712 µM) | 0.5 (≈ 1.42 µM) | 16 (≈ 45.6 µM) | 90 | 1 (≈ 2.85 µM) | 1 (≈ 2.85 µM) | 8 (≈ 22.8 µM) | 16 (≈ 45.6 µM) | 16 (≈ 45.6 µM) | 1 (≈ 2.85 µM) | < 0.03 | 16 (≈ 45.6 µM) |  | 
